Source: PubChem (Johns Hopkins Ion Channel Center)
Shown are actives, neighbours in structure and some others; about 3.5% of the full set was active somewhere.
MrgX1 antagonist: human MrgX1 receptor antagonism, primary screen. MRGX1-HEK293 calcium flux, Fluo-4, BAM8-22 antagonism; stronger effect = lower value. B-score at 10 µM. 310,000 compounds, 1.3% hits;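 active = calcium-response B-score plate-corrected more than 3 library SD below zero, starting fluorescence within 5 deviations, no agonist response on first addition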;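 also: peak minus trough fluorescence over baseline after final BAM8-22 challenge near maximal dose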
Target sequence (Q96LB2 whole entry, looked up): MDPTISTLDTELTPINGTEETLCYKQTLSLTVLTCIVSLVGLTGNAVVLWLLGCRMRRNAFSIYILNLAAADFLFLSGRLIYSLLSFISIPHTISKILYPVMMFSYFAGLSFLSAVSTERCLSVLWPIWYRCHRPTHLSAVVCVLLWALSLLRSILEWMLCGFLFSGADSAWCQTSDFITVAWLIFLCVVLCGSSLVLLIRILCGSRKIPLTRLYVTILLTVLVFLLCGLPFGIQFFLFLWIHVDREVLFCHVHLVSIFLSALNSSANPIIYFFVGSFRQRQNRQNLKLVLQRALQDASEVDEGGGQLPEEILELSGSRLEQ
MrgX1 PAM: allosterically activates human MrgX1 receptor signaling | 310,000 compounds, 0.63% hits | B-score at 10 µM | MrgX1-HEK293, Fluo-4 calcium flux, FDSS; stronger effect = higher value;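 active = plate-corrected calcium response at least 3 library SD above typical, normal starting fluorescence, not activating the receptor alone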;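 also: compound read alongside a low EC10 to EC30 dose of BAM8-22 agonist; peak minus trough fluorescence over baseline measured at the second addition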
RGS4 act: RGS4 potentiation or activation; B-score at 10 µM; HEK293 M3R/inducible RGS4, carbachol calcium flux Fluo4; stronger effect = lower value; 310,000 compounds, 0.92% hits;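 active = B-score of the integrated calcium signal more than 4 SD below the library mean, with starting fluorescence not abnormally high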;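 also: negative B-score means reduced calcium response which marks RGS4 activation or potentiation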
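Detection: kinetic calcium fluorescence imaging with Fluo4-AM dye, 2 µM / Material: HEK293 cells with stable M3R and inducible RGS4 / Schedule: recording 10 s baseline at 1 Hz, 100 s post-agonist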
MrgX1 agonist: agonists of human MrgX1 receptor; 310,000 compounds, 0.44% hits; AID 588627; MrgX1-HEK293 cells, Fluo-4 calcium fluorescence, agonist mode; stronger effect = higher value; Q96LB2; B-score at 10 µM;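 active = calcium response B-score plate-corrected fluorescence ratio at least 3 library SD, with starting fluorescence B-score inside 5 SD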
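System: HEK293 cells stably expressing human MrgX1 receptor; Dosing: test compound in the initial addition of three; Schedule: overnight plating, then 30 min 37 °C plus 30 min room-temperature dye loading; Detection: kinetic calcium dye fluorescence, Fluo-4 NW; Controls: per-plate positive and negative controls for Z′ factor.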
RGS4 inh: inhibitors of human RGS4; P49798; 310,000 compounds, 0.45% hits; HEK293 M3R/RGS4 inducible, Fluo-4 calcium flux; stronger effect = higher value; triggered by carbachol at its EC20; B-score at 10 µM;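 active = B-score, a plate-corrected calcium signal, over three deviations above library mean, with baseline fluorescence within five deviations of library mean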;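 also: RGS4 expression induced by doxycycline in cells with stable M3 receptor; B-score is computed from the integrated fluorescence ratio over baseline after carbachol; higher B-score means a larger calcium signal and so more RGS4 inhibition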
Target sequence (P49798 whole entry, looked up): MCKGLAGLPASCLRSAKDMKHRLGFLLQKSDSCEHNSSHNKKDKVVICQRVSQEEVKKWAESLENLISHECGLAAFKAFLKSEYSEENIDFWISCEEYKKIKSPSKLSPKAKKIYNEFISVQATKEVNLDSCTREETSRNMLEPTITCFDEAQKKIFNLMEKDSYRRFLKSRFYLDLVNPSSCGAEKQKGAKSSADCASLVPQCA
Large screens that a line does not name were inactive.

CCN(CC)C(=O)c1ccc2c(c1)C1C(Cl)C(Sc3ccccc3[N+](=O)[O-])CC1C(C(=O)O)N2 (stereo not drawn)	MrgX1 antagonist -6.66
C[N+]1(C)C2CCC1CC(OC(=O)C(CO)c1ccccc1)C2 (stereo not drawn)	RGS4 act -8.62
CCN1C[C@@]2(COC)C3[C@@H](OC)[C@H]4[C@@H]1[C@@]3(C1C[C@H]3[C@H](O)C1[C@]4(O)C[C@H]3OC)[C@@H](OC)C[C@H]2O (stereo partly drawn)	none
CC(C)(C)C(=O)OC[N+](C)(C)CCOC(=O)C(O)(c1ccccc1)C1CCCC1 (stereo not drawn)	RGS4 act -7.52
CC(=O)O[C@H]1CCC2C3CCC4=CC(=O)CCC4=C3C=C[C@@]21C (stereo partly drawn)	none
CC1CCC(NCCc2ccc3c(c2)OCO3)CC1 (stereo not drawn)	RGS4 act -7
CCN(CC)c1ccc(/C=C2/C(=O)NC(=O)N(CC3CCCO3)C2=O)cc1 (stereo not drawn)	MrgX1 antagonist -4.55
C=CCN1C(=O)NC(=O)/C(=C/c2ccoc2)C1=O	MrgX1 antagonist -6.46
C[C@H]1[C@@H](c2ccccc2)O[C@@H](c2ccccc2Br)N1C	none
C#CC1(OC(=O)c2ccccc2)CC(C)N(C)CC1C (stereo not drawn)	RGS4 act -7.03
C=CCn1c(C)c(C=C2C(=O)NC(=O)NC2=O)c2ccccc21	MrgX1 agonist 39.2
O=C1NC(=O)N(CC2CCCO2)C(=O)/C1=C/c1cccs1 (stereo not drawn)	none
CC1=Nc2ccccc2/C1=C/c1c(O)n(C)c(=O)[nH]c1=O	MrgX1 PAM 8.06
O=c1[nH]c(=O)n(CC2CCCO2)c(O)c1/C=C1\C=Nc2ccccc21 (stereo not drawn)	MrgX1 agonist 34.1
c1ccc(-c2cc(-c3ccccc3)[n+](-c3ccccc3)c(-c3ccccc3)c2)cc1	MrgX1 PAM 15.2, RGS4 act -7.75
COc1ccc2c(c1)[C@@]13CCC=C[C@H]1[C@@H](C2)NCC3	none (no result: RGS4 act, RGS4 inh)
O=C(Nc1cccc(Cl)c1)OC1CN2CCC1CC2 (stereo not drawn)	none
Cc1ccc(Cn2cc(C=O)c(-c3ccc(F)cc3)n2)cc1	MrgX1 PAM 7.57
Cc1ccc(C(O)(c2ccc(C)c(C)c2)C2CN3CCC2CC3)cc1C (stereo not drawn)	none
C[N+]1(CCC(C(N)=O)(c2ccccc2)c2ccccc2)CCCCC1	RGS4 act -7
CCOP(=O)(OCC)c1cccc(OP(=O)(c2cccc([N+](=O)[O-])c2)c2cccc([N+](=O)[O-])c2)c1	none
O=c1[nH]c(=O)n(CCC2=CCCCC2)c(O)c1/C=N/Nc1ccccc1	none
CCC1=CCN(CCc2c(C)[nH]c3ccccc23)CC1	none
Cc1ccc(-c2cc(-c3ccccc3)cc(-c3ccccc3)[n+]2-c2ccccc2)cc1	RGS4 act -7.57, MrgX1 agonist 31
CC1CCCC(C)N1/N=C/c1c[nH]c2ccc(Br)cc12 (stereo not drawn)	MrgX1 PAM 12.1
O=c1[nH]c(O)c(Cc2ccc3c(c2)OCO3)c(=O)[nH]1	none
COc1ccc(NC(=O)[C@@H](NC(=O)N2C[C@H]3C[C@@H](C2)c2cccc(=O)n2C3)C(C)C)cc1	none
O=C(/C=C/c1ccccc1)NC(=S)N1C[C@H]2C[C@H](C1)c1cccc(=O)n1C2	none
COc1cc(OC)c2c(c1)OCC1CON(C)C21 (stereo not drawn)	none
CCOC(=O)c1sc(/N=C/c2c(O)n(-c3cccc(C)c3)c(=O)[nH]c2=O)c(C#N)c1C	none
COc1cc2c(cc1O)C[C@H]1c3c(cc(O)c(OC)c3-2)CCN1C	none (no result: RGS4 act, RGS4 inh)
C/C=C(\C)C(=O)OC1C(C)=C2C(C1OC(=O)CCCCC)C(C)(OC(C)=O)CC(OC(=O)CCC)C1(O)C2OC(=O)C1(C)O (stereo not drawn)	RGS4 act -8.9, MrgX1 agonist 49.3
O=c1[nH]c(=O)n(-c2ccccc2F)c(O)c1/C=C1\C=Nc2ccccc21	MrgX1 agonist 47.3, RGS4 inh 11.1
COc1ccc(CNCCc2c(C)[nH]c3ccc(OC(F)(F)F)cc23)c(OC)c1	MrgX1 antagonist -4.7
COC(=O)C1=Nc2ccccc2/C1=C\c1c(O)n(-c2cc(OC)ccc2OC)c(=O)[nH]c1=O	none
COc1ccc(C(O)CNC(C)C)c(F)c1OC (stereo not drawn)	none
Clc1ccc(NC2=NCCCS2)cc1Cl	none
CCC(C)n1c(O)c(C=NCC2CCCO2)c(=O)[nH]c1=S (stereo not drawn)	RGS4 act -10.2
CN[C@H]1C[C@H]2O[C@@](C)([C@H]1OC)n1c3ccccc3c3c4c(c5c6ccccc6n2c5c31)C(=O)NC4	MrgX1 PAM 10.2, RGS4 inh 4.93
CCOP(=O)(OCC)c1cccc(O)c1	MrgX1 antagonist -4.58
CN(C)c1ccc(-[n+]2c(-c3ccccc3)cc(-c3ccccc3)cc2-c2ccccc2)cc1	RGS4 act -9.02 (no result: MrgX1 antagonist, MrgX1 PAM, MrgX1 agonist)
N[C@@H](Cc1ccccc1)C(=O)N1C[C@H]2C[C@@H](C1)c1cccc(=O)n1C2	none
Cc1cc(C)c(N=Cc2c(O)[nH]c(=O)[nH]c2=O)c(C)c1	none
CCOc1cccc(=NC2CCCCC2)c2c(C)n(C)c(C)c12	MrgX1 antagonist -5.99
O=[N+]([O-])c1ccc(N2CCCNCC2)c2ncccc12	RGS4 act -8.07
CCN1C[C@]2(COC)CC[C@H](OC)[C@@]34C1[C@]1(OCO[C@@]15C[C@H](OC)[C@H]1C[C@@H]3[C@@H]5[C@H]1OC)[C@@H](O)[C@H]24	none (no result: RGS4 act, RGS4 inh)
CN1C(=O)C(=Cc2ccc(N3CCCCCC3)o2)C(=O)N(C)C1=S	MrgX1 agonist 28.6 (no result: RGS4 act, RGS4 inh)
C/C(=N\N(C)c1ccccc1)c1c(O)[nH]c(=O)[nH]c1=O	none
COC(=O)C1(C(=O)O)Cc2cc([N+](=O)[O-])ccc2N2CCCC21 (stereo not drawn)	none
CC/C(=C\C=C\[C@@H]1C=C[C@@H]2CCC[C@H]2[C@@H]1C(=O)c1ccc[nH]1)[C@@H]1O[C@@H]([C@@H](C)C(=O)O)CC[C@@H]1C	RGS4 act -8.25, MrgX1 agonist 35.2
CCC(C)n1c(O)c(/C=N/N2CCOCC2)c(=O)[nH]c1=S (stereo not drawn)	none
